Activity calls are given as the source filed them. No cut-off for these calls is given here.
Key:
Homo sapiens = organism: Homo sapiens; test: Inhibition of HDAC in human HeLa nuclear extract up to 2 uM using Boc-Lys(Ac)-AMC as substrate measured after 30 mins by fluorometric analysis
P388 [1] = test: Antitumor activity against mouse P388 cells implanted in CDF1 mouse assessed as increase in median survival time at 20 mg/kg, ip administered for 9 consecutive days; format: functional, organism-based
Method in brief: (§1)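 P388 leukemia cells were harvested from 6–7-day-old ascites grown in the peritoneum of female DBA/2 mice. Female CDF1 mice (18–23 g) received 5×10^5 cells i.p. on day 0. Next day they were randomized into groups of 7 and dosed i.p. daily for 9 consecutive days; controls got 0.2 ml normal saline. Mortality was followed to day 18, with median survival time and %T/C calculated.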

HL-60 [2] = test: Cytotoxicity against human HL60 cells assessed as growth inhibition at 10 uM after 48 hrs by MTT assay; format: functional; settings: HL-60, 48 h, read-out: GI
Method in brief: (§2)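 MTT assay, 48 h exposure; adherent lines seeded 12 h and suspension lines 4 h before compound. Media: RPMI-1640/10% FCS (THP-1, HL-60, Colo-205, Caco-2, A549), DMEM/10% FCS (A549, MIAPaCa-2, MCF-7). MTT 4 h, formazan dissolved in DMSO, absorbance 570 nm. Mean ± S.D of three experiments in triplicate; SAHA 5 µM reference.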

A549 = test: Cytotoxicity against human A549 cells assessed as growth inhibition at 10 uM after 48 hrs by MTT assay; format: functional; settings: A549, 48 h, read-out: GI; method in brief: as §2
Caco-2 = test: Cytotoxicity against human Caco2 cells assessed as growth inhibition at 10 uM after 48 hrs by MTT assay; format: functional; settings: Caco-2, 48 h, read-out: GI; method in brief: as §2
MCF7 = test: Cytotoxicity against human MCF7 cells assessed as growth inhibition at 10 uM after 48 hrs by MTT assay; format: functional; settings: MCF7, 48 h, read-out: GI; method in brief: as §2
COLO 205 = test: Cytotoxicity against human COLO205 cells assessed as growth inhibition at 10 uM after 48 hrs by MTT assay; format: functional; settings: COLO 205, 48 h, read-out: GI; method in brief: as §2
THP-1 = test: Cytotoxicity against human THP1 cells assessed as growth inhibition at 10 uM after 48 hrs by MTT assay; format: functional; settings: THP-1, 48 h, read-out: GI; method in brief: as §2
MOLT-4 [3] = test: Cytotoxicity against human MOLT4 cells assessed as growth inhibition at 10 uM after 48 hrs by MTT assay; format: functional; settings: MOLT-4, 48 h, read-out: GI
MIA PaCa-2 [4] = test: Cytotoxicity against human MIAPaCa2 cells assessed as growth inhibition at 10 uM after 48 hrs by MTT assay; format: functional; settings: MIA PaCa-2, 48 h, read-out: GI; method in brief: as §2
PC-3 = test: Cytotoxicity against human PC3 cells assessed as growth inhibition at 10 uM after 48 hrs by MTT assay; format: functional; settings: PC-3, 48 h, read-out: GI
P388 [5] = test: Antitumor activity against mouse P388 cells implanted in CDF1 mouse assessed as increase in median survival time at 50 mg/kg, ip administered for 9 consecutive days; format: functional; method in brief: as §1
HL-60 [6] = test: Induction of mitochondrial membrane potential loss in human HL60 cells at 1 uM measured after 48 hrs by Rh123 dye-based flow cytometric analysis (reference value: 5.6%); format: functional
Method in brief: (§3)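 Cells seeded in 6-well plates 2-4 h, then 48 h with compound; Rh-123 1 µM added for the final half hour; cells centrifuged, washed twice in PBS, resuspended in PBS, and Ψm loss quantified by flow cytometry as percentage of cells.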

MIA PaCa-2 [7] = test: Cytotoxicity against human MIAPaCa2 cells assessed as growth inhibition after 48 hrs by MTT assay; format: functional, cell-based; settings: MIA PaCa-2, 48 h; method in brief: as §2
MOLT-4 [8] = test: Induction of mitochondrial membrane potential loss in human MOLT4 cells at 1 uM measured after 48 hrs by Rh123 dye-based flow cytometric analysis (reference value: 9.6%); format: functional; method in brief: as §3
HL-60 [9] = test: Induction of mitochondrial membrane potential loss in human HL60 cells assessed as intact mitochondrial membrane potential at 1 uM measured after 48 hrs by Rh123 dye-based flow cytometric analysis (reference value: 91.3%); format: functional; method in brief: as §3
MOLT-4 [10] = test: Induction of mitochondrial membrane potential loss in human MOLT4 cells assessed as intact mitochondrial membrane potential at 1 uM measured after 48 hrs by Rh123 dye-based flow cytometric analysis (reference value: 90.4%); format: functional; method in brief: as §3

With `O=C(CCCC(=O)N[C@H]1CCN(Cc2ccccc2)C1)NO` the inhibition (Homo sapiens) was “inactive”.
In the case of `O=C(CCCC(=O)N[C@@H]1CCN(Cc2ccccc2)C1)NO`, the inhibition (Homo sapiens) is reported as “inactive”.
With `O=c1[nH]cc(F)c(=O)[nH]1` the Activity (P388 [1]) was “Active”.
`O=C(CCCC(=O)Nc1ccccc1CN1CC[C@H](O)C1)NO` was tested, and the inhibition of growth at 10 µM (HL-60 [2]) was 3%, the inhibition of growth at 10 µM (A549) was 5% and the inhibition of growth at 10 µM (Caco-2) was 1%. The inhibition of growth at 10 µM (MCF7) was 5%, the inhibition of growth at 10 µM (COLO 205) was 26% and the inhibition of growth at 10 µM (THP-1) was 3%. The inhibition of growth at 10 µM (MOLT-4 [3]) was 27%, the inhibition of growth at 10 µM (MIA PaCa-2 [4]) was 4% and the inhibition of growth at 10 µM (PC-3) was 2%. For the same compound, the inhibition (Homo sapiens) was “Active”.
With `O=C(CCCCCCCC(=O)Nc1ccccc1CN1CC[C@H](O)C1)NO` the inhibition of growth at 10 µM (HL-60 [2]) was 6%, the inhibition of growth at 10 µM (A549) was 5% and the inhibition of growth at 10 µM (Caco-2) was 5%. It also gave an inhibition of growth at 10 µM (MCF7) of 3%, an inhibition of growth at 10 µM (COLO 205) of 7% and an inhibition of growth at 10 µM (THP-1) of 17%. For the same compound, the inhibition of growth at 10 µM (MOLT-4 [3]) was 30%, the inhibition of growth at 10 µM (MIA PaCa-2 [4]) was 2% and the inhibition of growth at 10 µM (PC-3) was 12%. The inhibition (Homo sapiens) was “Active”.
`O=C(CCCCCCC(=O)N[C@H]1CCN(Cc2ccccc2)C1)NO` was tested, and the inhibition (Homo sapiens) was “inactive”.
For `O=C(CCCCCCCC(=O)N[C@@H]1CCN(Cc2ccccc2)C1)NO`, the inhibition (Homo sapiens) was “inactive”.
With `O=C(CCCCCCC(=O)Nc1ccccc1)NO` [VORINOSTAT] the Activity (P388 [5]) was “Active”, the Activity (HL-60 [6]) was 12.9% and the IC50 (MIA PaCa-2 [7]) was 2200 nM. It also gave an Activity (MOLT-4 [8]) of 28.4%, an Activity (HL-60 [9]) of 75.6% and an Activity (MOLT-4 [10]) of 71.6%.
For `O=C(CCCCC(=O)N[C@@H]1CCN(Cc2ccccc2)C1)NO`, the inhibition (Homo sapiens) was “inactive”.
Work on `O=C(CCCCC(=O)Nc1ccccc1CN1CC[C@H](O)C1)NO` yielded an inhibition of growth at 10 µM (HL-60 [2]) of 29%, an inhibition of growth at 10 µM (A549) of 19% and an inhibition of growth at 10 µM (Caco-2) of 31%. For the same compound, the inhibition of growth at 10 µM (MCF7) was 26%, the inhibition of growth at 10 µM (COLO 205) was 22% and the inhibition of growth at 10 µM (THP-1) was 37%. For the same compound, the inhibition of growth at 10 µM (MOLT-4 [3]) was 38%, the inhibition of growth at 10 µM (MIA PaCa-2 [4]) was 12% and the inhibition of growth at 10 µM (PC-3) was 15%. For the same compound, the inhibition (Homo sapiens) was “Active”.
For `O=C(CCCCCCC(=O)N[C@@H]1CCN(Cc2ccccc2)C1)NO`, the inhibition (Homo sapiens) was “inactive”.
`O=C(CCCCCCCC(=O)N[C@H]1CCN(Cc2ccccc2)C1)NO` was tested, and the inhibition (Homo sapiens) was “inactive”.
For `O=C(CCCCC(=O)N[C@H]1CCN(Cc2ccccc2)C1)NO`, the inhibition (Homo sapiens) was “inactive”.

Source: ChEMBL document CHEMBL4049428, “Exploring Derivatives of Quinazoline Alkaloid l-Vasicine as Cap Groups in the Design and Biological Mechanistic Evaluation of Novel Antitumor Histone Deacetylase Inhibitors” (J Med Chem, 2017)
